Laboratory results reported in ChEMBL document CHEMBL4014332, “Multitargeted Imidazoles: Potential Therapeutic Leads for Alzheimer's and Other Neurodegenerative Diseases” (J Med Chem, 2017).

Legend:
Cyclooxygenase = target: T1, Cyclooxygenase (Rattus norvegicus, UniProt P35355+Q63921); test: Inhibition of COX-mediated PGD2/PGE2 production in arachidonic acid-stimulated RBL1 cells preincubated for 2 hrs followed by A23187 induction for 15 mins by LC/MS/MS analysis
T1 sequence (P35355 whole entry): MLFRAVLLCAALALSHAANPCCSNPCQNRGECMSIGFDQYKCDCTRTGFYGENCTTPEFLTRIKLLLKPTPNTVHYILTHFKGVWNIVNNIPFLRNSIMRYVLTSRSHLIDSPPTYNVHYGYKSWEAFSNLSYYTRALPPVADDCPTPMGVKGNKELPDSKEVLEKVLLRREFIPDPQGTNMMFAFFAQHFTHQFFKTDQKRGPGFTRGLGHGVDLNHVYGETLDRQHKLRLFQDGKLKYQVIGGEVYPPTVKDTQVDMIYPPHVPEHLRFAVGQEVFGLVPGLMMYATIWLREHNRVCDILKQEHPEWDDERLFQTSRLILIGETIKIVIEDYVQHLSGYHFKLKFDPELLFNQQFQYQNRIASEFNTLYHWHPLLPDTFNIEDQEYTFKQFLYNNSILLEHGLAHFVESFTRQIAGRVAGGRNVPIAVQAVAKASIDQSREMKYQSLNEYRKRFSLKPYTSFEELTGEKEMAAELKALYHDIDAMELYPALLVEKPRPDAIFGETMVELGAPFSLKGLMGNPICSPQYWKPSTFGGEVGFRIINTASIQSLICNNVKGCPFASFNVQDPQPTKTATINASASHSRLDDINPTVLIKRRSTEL
T1 sequence (Q63921 whole entry): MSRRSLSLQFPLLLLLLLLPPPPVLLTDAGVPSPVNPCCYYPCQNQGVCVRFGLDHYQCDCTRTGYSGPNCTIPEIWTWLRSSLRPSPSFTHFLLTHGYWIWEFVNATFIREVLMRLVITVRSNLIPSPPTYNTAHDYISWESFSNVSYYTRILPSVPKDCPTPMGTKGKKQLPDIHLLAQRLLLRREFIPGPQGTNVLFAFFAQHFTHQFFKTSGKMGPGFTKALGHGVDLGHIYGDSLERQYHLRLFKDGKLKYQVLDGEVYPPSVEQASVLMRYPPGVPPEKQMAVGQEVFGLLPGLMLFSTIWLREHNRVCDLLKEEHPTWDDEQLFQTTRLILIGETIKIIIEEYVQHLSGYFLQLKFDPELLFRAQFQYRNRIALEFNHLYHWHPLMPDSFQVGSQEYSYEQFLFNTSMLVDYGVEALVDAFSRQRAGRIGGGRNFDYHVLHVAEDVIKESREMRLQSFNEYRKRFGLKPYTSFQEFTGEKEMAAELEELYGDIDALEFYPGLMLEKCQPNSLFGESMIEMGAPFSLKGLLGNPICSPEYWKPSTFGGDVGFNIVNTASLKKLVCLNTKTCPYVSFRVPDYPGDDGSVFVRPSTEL
In short: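 RBL-1 cells in RPMI/10% FBS, 9 × 10⁵ cells/well, held 2 h, then exposed to compound for 2 h at multiple concentrations in triplicate. Stimulation was 12 μM A23187 for 15 min. Eicosanoids were extracted with MeOH/0.01% BHT, and PGD₂ plus PGE₂ measured by UPLC-MS/MS (negative ion, 351 > 315).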

[1] = Change in total alpha-tubulin levels in human QBI293 cells at 1 uM after 4 hrs by ELISA relative to control; details: qbi293, 4 h
[2] = Plasma concentration in mouse at 5 mg/kg, ip administered as single dose after 1 hr by LC-MS/MS method; format: ADME, organism-based
In short: (§1)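 Groups of three CD-1 or B6SJL mice, 2–5 months old, sexes not mixed, received a single 5 mg/kg i.p. dose in DMSO. Compound was quantified in plasma and brain homogenate at a single time point, and the brain/plasma ratio was derived from these. Values are mean ± SD.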

Rattus norvegicus [3] = species on record: Rattus norvegicus; test: Inhibition of 5-LOX-mediated LTB4 production in arachidonic acid-stimulated RBL1 cells at 10 uM preincubated for 2 hrs followed by A23187 induction for 15 mins by LC/MS/MS analysis relative to control
In short: (§2)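 RBL-1 cells grown in RPMI/10% FBS, plated 9 × 10⁵ cells/well, held 2 h at 37 °C, then given compound for 2 h (screen at 10 μM, then concentration–response in triplicate). Stimulation was 12 μM A23187 for 15 min. Supernatants were extracted with MeOH/0.01% BHT and LTB₄ quantified by UPLC-MS/MS in negative ion mode.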

[4] = Drug uptake in mouse brain at 5 mg/kg, ip administered as single dose after 1 hr by LC-MS/MS method; format: ADME, organism-based; details: read-out: Drug uptake; in short: as §1
[5] = Inhibition of 5-LOX-mediated LTB4 production in arachidonic acid-stimulated RBL1 cells preincubated for 2 hrs followed by A23187 induction for 15 mins by LC/MS/MS analysis; details: Rattus norvegicus, RBL-1; in short: as §2
[6] = Ratio of drug level in brain to plasma in mouse at 5 mg/kg, ip administered as single dose; format: ADME, organism-based; details: read-out: BPR; in short: as §1
[7] = Drug uptake in mouse brain at 2 mg/kg, ip administered as cassette dosing after 1 hr by LC-MS/MS method; format: ADME, organism-based; details: read-out: Drug uptake
In short: (§3)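 Groups of three 2–5-month-old CD-1 or B6SJL mice, sexes kept separate, were cassette-dosed i.p. in DMSO at 2 mg/kg with two or three compounds given together. Plasma and brain homogenate levels were measured at a single time point and scaled proportionally up to 5 mg/kg. The brain/plasma ratio was derived from these, reported as mean ± SD.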

[8] = Plasma concentration in mouse at 2 mg/kg, ip administered as cassette dosing after 1 hr by LC-MS/MS method; format: ADME, organism-based; in short: as §3
[9] = Ratio of drug level in brain to plasma in mouse at 2 mg/kg, ip administered as cassette dosing; format: ADME, organism-based; details: read-out: BPR; in short: as §3
[10] = Change in total alpha-tubulin levels in human QBI293 cells at 10 uM after 4 hrs by ELISA relative to control; format: cell-based; details: qbi293, 4 h
In short: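 QBI-293 cells grown in DMEM/10% FBS at 37 °C, 5% CO2, plated 6 × 10⁵ cells/well, left overnight, then given vehicle or compound (1 and 10 μM) for 4 h. Cells were lysed in RIPA with protease inhibitors, 1 mM PMSF and 1 μM TSA, then spun at 100000g for 30 min. Total α-tubulin was measured by ELISA, normalized by BCA protein, expressed as fold change vs DMSO, triplicate, two-tailed unpaired t test.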

Homo sapiens = species on record: Homo sapiens; test: Induction of microtubule stabilization in human QBI293 cells assessed as increase in acetylated tubulin levels at 1 uM after 4 hrs by ELISA relative to control; format: cell-based
In short: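 QBI-293 cells grown in DMEM/10% FBS at 37 °C, 5% CO2, plated 6 × 10⁵ cells/well overnight, then treated with vehicle or compound (1 and 10 μM) for 4 h. Lysis was in RIPA with protease inhibitors, 1 mM PMSF and 1 μM TSA, followed by 100000g spin for 30 min. Acetylated α-tubulin was measured by ELISA on BCA-quantified supernatant, reported as fold change vs DMSO, at least triplicate, t test.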

Rattus norvegicus [11] = species on record: Rattus norvegicus; details: at 10 nM
[12] = target: Cyclooxygenase (Rattus norvegicus) (UniProt P35355+Q63921); details: at 10 nM

IC50 (Cyclooxygenase) | concentration at 1 h [2] | inhibition (Rattus norvegicus [3]) | concentration at 1 h [4] | IC50 [5] | Kp [6] | concentration at 1 h [7] | concentration at 1 h [8] | Kp [9] | fold change (FC) [10] | FC [1] | inhibition (Rattus norvegicus [11]) | inhibition [12] | SMILES | Activity [1] | fold change (FC) (Homo sapiens)
6.5 µM | 260 nM | 78% | 240 nM | 7.8 µM | 0.9 |  |  |  |  |  |  |  | Fc1ccc(Br)c(F)c1-c1c(Cl)ncn1-c1ccc(Cl)cc1 | Non-Toxic | 
2.4 µM |  | 76% |  | 13.8 µM |  | 700 nM | 400 nM | 1.9 |  |  |  |  | Fc1cccc(F)c1-c1c(Cl)ncn1-c1ccc(Cl)cc1 | Non-Toxic | 
12.1 µM |  | 71% |  | 13.4 µM |  | 600 nM | 500 nM | 1.4 |  |  |  |  | Cc1ncn(-c2ccc(Cl)cc2)c1-c1c(F)ccc(Cl)c1F | Non-Toxic | 
2.9 µM | 300 nM | 69% | 700 nM | 2.4 µM | 2.8 |  |  |  |  |  |  |  | Fc1ccc(F)c(-c2c(Cl)ncn2-c2ccc(Cl)cc2)c1F | Non-Toxic | 
 |  | 40% |  |  |  |  |  |  | 1.2 |  |  |  | Cc1nc(C)n(-c2ccc(Cl)cc2)c1-c1c(F)cccc1F |  | 
 |  | 38% |  |  |  |  |  |  | 0.6 | 0.3 |  |  | COc1cc(F)c(-c2c(Cl)nc(Cl)n2-c2ccc(Cl)cc2)c(F)c1 |  | 3.3
 |  | 46% |  |  |  |  |  |  | 1.2 |  |  |  | Fc1cccc(F)c1-c1cncn1-c1ccc(Cl)cc1 |  | 
1 µM |  | 71% |  | 12.5 µM |  | 200 nM | 80 nM | 2.4 |  |  |  |  | Clc1ccc(-n2cnc(Cl)c2-c2ccccc2)cc1 | Non-Toxic | 
 |  | 69% |  |  |  |  |  |  | 0.8 | 0.9 |  |  | Cc1ccc(F)c(-c2cnc(Cl)n2-c2ccc(Cl)cc2)c1F |  | 
4.6 µM | 240 nM | 66% | 700 nM | 6 µM | 3 |  |  |  |  |  |  |  | Fc1cc(-n2cnc(Cl)c2-c2c(F)ccc(F)c2F)ccc1Cl | Non-Toxic | 
2.2 µM |  | 96% |  | 2.5 µM |  | 200 nM | 60 nM | 3.3 |  |  |  |  | Fc1ccc(F)c(-c2cnc(Cl)n2-c2ccc(Cl)cc2)c1 | Non-Toxic | 
 |  | 75% |  |  |  |  |  |  | 0.8 | 0.7 |  |  | Cc1nc(Cl)c(-c2c(F)ccc(F)c2F)n1-c1ccc(Cl)c(F)c1 |  | 3.9
1.8 µM |  | 75% |  | 11.7 µM |  | 300 nM | 110 nM | 2.5 |  |  |  |  | Cc1cc(F)c(-c2c(Cl)ncn2-c2ccc(Cl)cc2)c(F)c1 | Non-Toxic | 
15 µM | 480 nM | 92% | 900 nM | 10.7 µM | 1.9 |  |  |  |  |  |  |  | Fc1cccc(F)c1-c1cnc(Cl)n1-c1ccc(Cl)cc1 | Non-Toxic | 
 |  | 88% |  |  |  |  |  |  | 0.6 | 0.3 |  |  | COc1cc(F)c(-c2c(Cl)nc(C)n2-c2ccc(Cl)cc2)c(F)c1 |  | 7.1
 |  | 88% |  |  |  |  |  |  | 0.9 | 0.4 |  |  | COc1ccc(F)c(-c2c(Cl)nc(Cl)n2-c2ccc(Cl)cc2)c1F |  | 5.1
2.2 µM | 190 nM | 63% | 400 nM | 9.5 µM | 2.1 |  |  |  |  |  |  |  | Fc1ccc(Cl)c(F)c1-c1c(Cl)ncn1-c1ccc(Cl)cc1 | Non-Toxic | 
 |  |  |  |  |  |  |  |  |  |  | 70% | < 10% | CC(C)c1ccc2c(c1)c(SC(C)(C)C)c(CC(C)(C)C(=O)O)n2Cc1ccc(Cl)cc1 |  | 
4.7 µM |  | 74% |  | 23.7 µM |  | 400 nM | 200 nM | 1.9 | 1.2 |  |  |  | Cc1ncn(-c2ccc(Cl)cc2)c1-c1c(F)ccc(F)c1F |  | 
9.8 µM |  | 75% |  | 20.8 µM |  | 210 nM | 210 nM | 0.9 |  |  |  |  | COc1ccc(-n2c(-c3c(F)cc(F)cc3F)cnc2Cl)cc1 | Non-Toxic | 

SMILES | IC50 (Cyclooxygenase) | concentration at 1 h [2] | inhibition (Rattus norvegicus [3]) | concentration at 1 h [4] | IC50 [5] | Kp [6] | concentration at 1 h [7] | concentration at 1 h [8] | Kp [9] | fold change (FC) [10] | FC [1] | inhibition (Rattus norvegicus [11]) | inhibition [12] | Activity [1] | fold change (FC) (Homo sapiens)
C[C@H](Nc1c(-c2c(F)cc(OCCCN(C)C)cc2F)c(Cl)nc2ncnn12)C(F)(F)F |  |  |  |  |  |  |  |  |  | 0.7 | 0.4 |  |  |  | 6
